ChEMBL document CHEMBL1127690, “Antiinflammatory 4,5-diarylpyrroles: synthesis and QSAR” (J Med Chem, 1994)

How the values were obtained:
Rattus norvegicus [1] = species: Rattus norvegicus; test: Antiinflammatory activity against adjuvant induced arthritis in male charles river rats; assay type: functional
[2] = Ratio (12-day no effect/AA ED50) of the compound; assay type: functional
How it was run: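 Maximum no-effect dose from the 12-day study divided by the adjuvant arthritis ED50. […] Read-outs were mortality, pharmacologic or toxic signs, body and organ weights and gross necropsy.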

Rattus norvegicus [3] = test: Safety assessment in adjuvant induced arthritis rat model (AA),po; assay type: functional
[4] = Cmax value at a dose of 6.3 uM/kg, iv; assay type: ADME, organism-based; design: dose 6.3 uM/kg, route intravenous; conditions: in vivo
Rattus norvegicus [5] = species: Rattus norvegicus; test: Compound was evaluated for 12 day tolerance in long evans rats; assay type: functional
[6] = Volume of distribution at a dose of 6.3 uM/kg, iv; assay type: ADME, organism-based; conditions: in vivo
[7] = Cmax value at a dose of 12.7 uM/kg, po; assay type: ADME, organism-based; design: dose 12.7 uM/kg, route oral; conditions: in vivo
[8] = Gastrointestinal safety of a compound relative to indomethacin and piroxicam; assay type: ADME
How it was run: (§1)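 Male Sprague-Dawley rats (~165 g) received a single oral dose of drug or vehicle. Stomach and small intestine were examined for mucosal lesions under a 10× dissecting microscope in coded, randomized order. Any single lesion counted as positive. TD50 was calculated by the moving-average method.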

Rattus norvegicus [9] = test: Safety assessment in adjuvant induced arthritis rat model (AA),day 18,po; assay type: functional; conditions: 432 h
[10] = TD50/ED50 value of the compound; assay type: functional
How it was run: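 Ratio of the GI lesion TD50 to the established adjuvant arthritis paw ED50, both measured orally in rats.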

[11] = Elimination half life at a dose of 6.3 uM/kg iv; assay type: ADME, organism-based; conditions: in vivo
[12] = Elimination half life at a dose of 12.7 uM/kg, po; assay type: ADME, organism-based; conditions: in vivo
[13] = Volume of distribution at dose of 12.2 uM/kg, iv; assay type: ADME, organism-based; conditions: in vivo
[14] = Elimination half life at dose of 12.2 uM/kg, iv; assay type: ADME, organism-based; conditions: in vivo
[15] = Maximum blood level reached after an iv dose of 12.2 uM/kg; assay type: ADME, organism-based; design: dose 12.2 uM/kg, route intravenous; conditions: in vivo
[16] = Elimination half life at dose of 12.2uM/kg, po; conditions: in vivo
[17] = Elimination half life at a dose of 14.3 uM/kg, po; assay type: ADME, organism-based; conditions: in vivo
[18] = Cmax value at a dose of 7.1 uM/kg, iv; assay type: ADME, organism-based; design: dose 7.1 uM/kg, route intravenous; conditions: in vivo
[19] = Volume of distribution at a dose of 7.1 uM/kg, iv; assay type: ADME, organism-based; conditions: in vivo
[20] = Bioavailability at a dose of 7.1 uM/kg, iv; assay type: ADME, organism-based; conditions: eutheria, in vivo
[21] = Elimination half life at a dose of 7.1 uM/kg, iv; assay type: ADME, organism-based; conditions: in vivo
[22] = Maximum blood level reached after an oral dose of 5.0 mg/kg; assay type: ADME, organism-based; design: dose 5 mg/kg, route oral; conditions: in vivo
[23] = biological target: T1, Polyunsaturated fatty acid 5-lipoxygenase (Rattus norvegicus, UniProt P12527); test: Inhibitory activity against rat basophilic leukemia 5-lipoxygenase
T1 sequence (P12527 whole entry): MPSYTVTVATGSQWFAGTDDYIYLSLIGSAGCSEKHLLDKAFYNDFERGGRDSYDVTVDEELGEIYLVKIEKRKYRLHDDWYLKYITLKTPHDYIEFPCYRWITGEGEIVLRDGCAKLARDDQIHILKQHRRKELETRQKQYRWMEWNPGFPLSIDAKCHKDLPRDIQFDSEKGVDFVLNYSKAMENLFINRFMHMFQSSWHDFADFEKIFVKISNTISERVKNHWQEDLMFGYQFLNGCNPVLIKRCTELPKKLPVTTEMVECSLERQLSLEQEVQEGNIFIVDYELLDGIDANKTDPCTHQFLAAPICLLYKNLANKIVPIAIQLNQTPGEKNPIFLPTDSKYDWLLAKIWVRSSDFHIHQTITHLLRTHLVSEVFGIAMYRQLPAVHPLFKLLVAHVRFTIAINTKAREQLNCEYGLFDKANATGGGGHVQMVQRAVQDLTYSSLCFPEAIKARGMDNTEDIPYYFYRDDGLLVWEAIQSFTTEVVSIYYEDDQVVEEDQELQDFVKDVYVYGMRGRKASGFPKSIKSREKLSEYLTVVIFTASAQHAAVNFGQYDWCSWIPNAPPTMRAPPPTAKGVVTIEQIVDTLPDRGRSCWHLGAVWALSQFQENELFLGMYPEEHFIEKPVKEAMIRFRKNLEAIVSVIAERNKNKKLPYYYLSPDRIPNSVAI

[24] = (§2) Safety assessment in car paw assay, po; assay type: toxicity
Rattus norvegicus [25] = species: Rattus norvegicus; test: Effective dose required for prevention of nonestablished adjuvant arthritis model wih an oral paw 18-day; assay type: functional; conditions: 432 h
Rattus norvegicus [26] = species: Rattus norvegicus; test: Maximum tolerated dose for 12 days in long evans rats; assay type: functional
Mus musculus [27] = species: Mus musculus; test: Activity in the mouse oral contact sensitivity model; assay type: functional
[28] = Elimination half life at dose of 14.7 uM/kg oral route; assay type: ADME, organism-based; conditions: in vivo
[29] = Volume of distribution at dose of 14.7 uM/kg intravenous route; assay type: ADME, organism-based; conditions: in vivo
[30] = Elimination half life at dose of 14.7 uM/kg intravenous route; assay type: ADME, organism-based; conditions: in vivo
[31] = Maximum blood level reached after an oral dose 14.7 uM/kg oral route; assay type: ADME, organism-based; design: dose 14.7 uM/kg, route oral; conditions: in vivo
[32] = Maximum blood level reached after an oral dose of 14.7 uM/kg intravenous route; assay type: ADME, organism-based; conditions: in vivo
[33] = Elimination half life at dose of 10.6 uM/kg intravenously; assay type: ADME, organism-based; conditions: in vivo, iv
[34] = Maximum blood level reached at dose of 10.6 uM/kg orally; assay type: ADME, organism-based; design: dose 10.6 uM/kg, route oral; conditions: in vivo, po
[35] = Elimination half life at dose of 10.6 uM/kg orally; assay type: ADME, organism-based; conditions: in vivo, po
[36] = Volume of distribution at dose of 10.6 uM/kg intravenously; assay type: ADME, organism-based; conditions: in vivo, iv
[37] = Maximum blood level reached after an dose of 10.6 uM/kg intravenously; assay type: ADME, organism-based; design: dose 10.6 uM/kg, route intravenous; conditions: in vivo, iv
Rattus norvegicus [38] = species: Rattus norvegicus; test: Activity in the nonestablished adjuvant-induced arthritis model; assay type: functional
[39] = Gastrointestinal safety of a compound relative to indomethacin and piroxicam in rats; assay type: ADME, organism-based; conditions: rat, in vivo; how it was run: as §1
Rattus norvegicus [40] = test: as §2; assay type: functional
Mus musculus [41] = species: Mus musculus; test: Effective dose of compound against analgesia was determined by phenylquinone writhing assay

CS(=O)(=O)c1ccc(-c2[nH]c(I)c(I)c2-c2ccc(F)cc2)cc1
ED50 (Rattus norvegicus [1]): 41.3 mg/kg

Cn1c(SC#N)cc(-c2ccc(F)cc2)c1-c1ccc(S(C)(=O)=O)cc1
ED50 (Rattus norvegicus [1]): > 27 mg/kg

CS(=O)(=O)c1ccc(-c2[nH]c(Br)cc2-c2ccc(F)cc2)cc1
Ratio [2]: > 43
ED50 (Rattus norvegicus [3]; read-out: ED50): 2.55 µmol/kg
Cmax [4]: 2 uM l-1
no-effect dose (Rattus norvegicus [5]): >46 µM/kg
Vd [6]: 3.5 L/kg
Cmax [7]: 3 uM l-1
ED50 (Rattus norvegicus [1]): 1.05 mg/kg
TD50 [8]: 95.9 µmol/kg
ED50 (Rattus norvegicus [9]; read-out: ED50): 22.7 µmol/kg
TD50/ED50 [10]: 36
half-life [11]: 10.2 h
half-life [12]: 9.9 h

CS(=O)(=O)c1ccc(-c2[nH]ccc2-c2ccc(F)cc2)cc1
ED50 (Rattus norvegicus [1]): > 100 mg/kg

CCCCC1C(=O)N(c2ccccc2)N(c2ccccc2)C1=O [PHENYLBUTAZONE]
ED50 (Rattus norvegicus [1]): 10 mg/kg

CC(=O)n1c(Br)cc(-c2ccc(F)cc2)c1-c1ccc(S(C)(=O)=O)cc1
ED50 (Rattus norvegicus [1]): 36.2 mg/kg

CS(=O)(=O)c1ccc(-c2[nH]c(F)c(F)c2-c2ccc(F)cc2)cc1
ED50 (Rattus norvegicus [1]): 0.31 mg/kg

CS(=O)(=O)c1ccc(-c2[nH]c(Cl)c(Cl)c2-c2ccc(F)cc2)cc1
ED50 (Rattus norvegicus [1]): 1.5 mg/kg

CS(=O)(=O)c1ccc(-c2[nH]c(S(=O)(=O)O)cc2-c2ccc(F)cc2)cc1.c1ccncc1
ED50 (Rattus norvegicus [1]): 12.7 mg/kg

CS(=O)(=O)c1ccc(-c2[nH]c(S(C)(=O)=O)cc2-c2ccc(F)cc2)cc1
ED50 (Rattus norvegicus [1]): 36.6 mg/kg

Cn1c(Br)cc(-c2ccc(F)cc2)c1-c1ccc(S(C)(=O)=O)cc1
ED50 (Rattus norvegicus [3]; read-out: ED50): 3.43 µmol/kg
Vd [13]: 10 L/kg
half-life [14]: 13.7 h
Cmax [15]: 2.9 uM l-1
half-life [16]: 4.3 h
ED50 (Rattus norvegicus [1]): 1.7 mg/kg
TD50 [8]: > 416 µmol/kg
TD50/ED50 [10]: > 100

CS(=O)(=O)c1ccc(-c2[nH]c(Cl)cc2-c2ccc(F)cc2)cc1
half-life [17]: 5.8 h
ED30 (Rattus norvegicus [3]): 1.43 µM/kg
Cmax [18]: 1.4 uM l-1
Vd [19]: 9 L/kg
F [20]: 1
half-life [21]: 6.1 h
ED50 (Rattus norvegicus [1]): 0.5 mg/kg
TD50 [8]: 100 µmol/kg
Cmax [22]: 2.3 uM l-1
TD50/ED50 [10]: 70

CS(=O)(=O)c1ccc(-c2[nH]c(SC#N)cc2-c2ccc(F)cc2)cc1
ED50 (Rattus norvegicus [3]; read-out: ED50): 10.5 µmol/kg
IC50 [23]: 80 nM
ED30 [24]: 268.5 µM/kg
no-effect dose (Rattus norvegicus [5]): >418 µM/kg
ED50 (Rattus norvegicus [1]): 3.9 mg/kg
TD50 [8]: > 335 µmol/kg
ED50 (Rattus norvegicus [9]; read-out: ED50): 18.8 µmol/kg
ED50 (Rattus norvegicus [25]): 7 mg/kg
Max tolerated dose (Rattus norvegicus [26]): >418 µM/kg
ED35 (Mus musculus [27]): 8 mg/kg

Cc1ccc(S(=O)(=O)n2c(Br)cc(-c3ccc(F)cc3)c2-c2ccc(S(C)(=O)=O)cc2)cc1
ED50 (Rattus norvegicus [1]): > 9 mg/kg

CC(C)Cc1ccc(C(C)C(=O)O)cc1 (stereo unspecified) [IBUPROFEN]
ED50 (Rattus norvegicus [1]): 100 mg/kg

CS(=O)(=O)c1ccc(-c2[nH]c(Cl)c(Br)c2-c2ccc(F)cc2)cc1
ED50 (Rattus norvegicus [1]): 3.4 mg/kg

CS(=O)(=O)c1ccc(-c2[nH]c(C#N)cc2-c2ccc(F)cc2)cc1
half-life [28]: 17.3 h
ED50 (Rattus norvegicus [3]; read-out: ED50): 3.82 µmol/kg
Vd [29]: 5.7 L/kg
ED50 (Rattus norvegicus [1]): 1.3 mg/kg
TD50 [8]: > 381 µmol/kg
half-life [30]: 13.7 h
Cmax [31]: 2.9 uM l-1
TD50/ED50 [10]: > 100
Cmax [32]: 4.1 uM l-1

CS(=O)(=O)c1ccc(-c2[nH]c(Br)c(Cl)c2-c2ccc(F)cc2)cc1
ED50 (Rattus norvegicus [1]): 4.28 mg/kg

CC(C)(C)OC(=O)n1c(Br)cc(-c2ccc(F)cc2)c1-c1ccc(S(C)(=O)=O)cc1
ED50 (Rattus norvegicus [1]): 31 mg/kg

CS(=O)(=O)c1ccc(-c2[nH]c(I)cc2-c2ccc(F)cc2)cc1
ED50 (Rattus norvegicus [1]): 22 mg/kg

CS(=O)(=O)c1ccc(-c2[nH]c(Br)c(Br)c2-c2ccc(F)cc2)cc1
ED50 (Rattus norvegicus [3]; read-out: ED50): 4.1 µmol/kg
half-life [33]: 29.3 h
Cmax [34]: 1.5 uM l-1
half-life [35]: 47.5 h
Vd [36]: 4.3 L/kg
Cmax [37]: 2.8 uM l-1
ED50 (Rattus norvegicus [1]): 1.94 mg/kg
TD50 [8]: > 211 µmol/kg
TD50/ED50 [10]: > 113

CS(=O)(=O)c1ccc(-c2[nH]c(C(=O)C(F)(F)F)cc2-c2ccc(F)cc2)cc1
ED50 (Rattus norvegicus [1]): 19.4 mg/kg

CS(=O)(=O)c1ccc(-c2[nH]c([N+](=O)[O-])cc2-c2ccc(F)cc2)cc1
ED50 (Rattus norvegicus [1]): 9 mg/kg

COc1ccc2c(c1)c(CC(=O)O)c(C)n2C(=O)c1ccc(Cl)cc1 [INDOMETHACIN]
ED50 (Rattus norvegicus [1]): 0.3 mg/kg

CCOC(=O)CCCCn1c(Cl)cc(-c2ccc(F)cc2)c1-c1ccc(S(C)(=O)=O)cc1
ED50 (Rattus norvegicus [1]): > 100 mg/kg

CS(=O)(=O)c1ccc(-c2[nH]c(F)cc2-c2ccc(F)cc2)cc1
ED50 (Rattus norvegicus [1]): 0.31 mg/kg

Cn1c(Cl)c(Cl)c(-c2ccc(F)cc2)c1-c1ccc(S(C)(=O)=O)cc1
ED50 (Rattus norvegicus [1]): 5 mg/kg

Cn1c(Br)c(Br)c(-c2ccc(F)cc2)c1-c1ccc(S(C)(=O)=O)cc1
ED50 (Rattus norvegicus [1]): 4.16 mg/kg

CSc1cc(-c2ccc(F)cc2)c(-c2ccc(S(C)(=O)=O)cc2)[nH]1
Ratio [2]: > 30
ED50 (Rattus norvegicus [3]): 4.98 µM/kg
ED50 (Rattus norvegicus [38]): 25 mg/kg
no-effect dose (Rattus norvegicus [5]): >99 µM/kg
ED50 (Rattus norvegicus [1]): 1.8 mg/kg
TD50 [39]: > 414 µmol/kg
ED50 (Rattus norvegicus [9]): 69.2 µM/kg
TD50/ED50 [10]: > 83
Max tolerated dose (Rattus norvegicus [26]): >199 µM/kg
ED30 (Rattus norvegicus [40]): >276 µM/kg
ED50 (Mus musculus [41]): 46.3 mg/kg
